Data taken from ChEMBL document CHEMBL1129425, “New potent antihyperglycemic agents in db/db mice: synthesis and structure-activity relationship studies of (4-substituted benzyl) (trifluoromethyl)pyrazoles and -pyrazolones” (1996).

Columns and labels:
Assay type in all cases: functional
Mus musculus [1] = experiment: Percent change in the plasma glucose concentration of drug-treated db/db mice ([…], perorally) relative to vehicle at the dose 20 mg/kg.; settings: route oral
How it was run: (§1)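 Oral dosing of db/db mice once daily for 3 days, fed ad libitum. On day 4, food was withdrawn and a fourth dose given, then mice were fasted. After 4 h, mice were anesthetized with halothane and decapitated, and blood was collected into fluoride tubes. Plasma glucose was measured on an autoanalyzer and reported as mean ± SE percent change versus vehicle controls. […]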

Mus musculus [2] = experiment: Percent change in the plasma glucose concentration of drug -treated db/db mice (4-6 mice, perorally) relative to vehicle at the dose mg/kg; how it was run: as §1
Mus musculus [3] = experiment: Percent change in the plasma glucose concentration of drug-treated db/db mice (4-6 mice, perorally) relative to vehicle at the dose 5 mg/kg.; settings: route oral; how it was run: as §1
Mus musculus [4] = experiment: Percent change in the plasma glucose concentration of drug -treated db/db mice ([…], perorally) relative to vehicle at the dose 0.5 mg/kg; settings: route oral; how it was run: as §1
Mus musculus [5] = experiment: Percent change in the plasma glucose concentration of drug -treated db/db mice ([…], perorally) relative to vehicle at the dose 2 mg/kg; settings: route oral
Mus musculus [6] = experiment: Percent change in the plasma glucose concentration of drug -treated db/db mice ([…], perorally) relative to vehicle at the dose 100 mg/kg; settings: route oral
Mus musculus [7] = experiment: Percent change in the plasma glucose concentration of drug -treated db/db mice (4-6 mice, perorally) relative to vehicle at the dose 120 mg/kg; settings: route oral; how it was run: as §1
Mus musculus [8] = experiment: Concentration required to cause significant reduction in plasma glucose when administered orally in mice.; settings: po
Mus musculus [9] = organism: Mus musculus; experiment: Percent change in the plasma glucose concentration of drug -treated db/db mice ([…], perorally) relative to vehicle (dose not specified)

Structure (SMILES)	Change (Mus musculus [1])	Change (Mus musculus [3])	other results
CCCCOc1nn(CCCC)c(C(F)(F)F)c1Cc1ccc(CC)cc1	-3%	–	–
CC(C)(C)C(=O)c1ccc(Cc2c(C(F)(F)F)n[nH]c2O)cc1	–	–	Change (Mus musculus [2]): -23%
CCOc1nn(CC)c(C(F)(F)F)c1Cc1ccc(SC)cc1	–	5%	–
CCc1ccc(Cc2c(C(F)(F)F)n[nH]c2O)cc1	–	-39%	Change (Mus musculus [4]): -11%; Change (Mus musculus [5]): -28%
CCCCSc1ccc(Cc2c(C(F)(F)F)n[nH]c2O)cc1	-3%	–	–
CCc1ccc(Cc2c(C(F)(F)F)n[nH]c2OC)cc1	–	-36%	–
Oc1[nH]nc(C(F)(F)F)c1Cc1ccccc1	–	–	Change (Mus musculus [6]): -33%
Oc1[nH]nc(C(F)(F)F)c1Cc1ccc(F)cc1	-20%	-3%	–
CCNc1ccc(Cc2c(C(F)(F)F)n[nH]c2O)cc1	–	-11%	Change (Mus musculus [7]): -61%
Oc1[nH]nc(C(F)(F)F)c1Cc1ccc(SC(F)(F)F)cc1	-15%	5%	–
Oc1[nH]nc(C(F)(F)F)c1Cc1ccc(OC(F)(F)F)cc1	–	-4%	–
CCOc1c(Cc2ccc(SC)cc2)c(C(F)(F)F)nn1CC	–	-23%	–
Cc1ccc(Cc2c(C(F)(F)F)n[nH]c2O)cc1	-36%	–	–
CC(C)(C)c1ccc(Cc2c(C(F)(F)F)n[nH]c2O)cc1	-7%	–	–
CCCCOc1[nH]nc(C(F)(F)F)c1Cc1ccc(CC)cc1	-34%	–	–
CC(C)c1ccc(Cc2c(C(F)(F)F)n[nH]c2O)cc1	–	-17%	–
Oc1[nH]nc(C(F)(F)F)c1Cc1ccc(I)cc1	-48%	–	–
CC(C)Sc1ccc(Cc2c(C(F)(F)F)n[nH]c2O)cc1	-32%	–	–
CCCCCCc1ccc(Cc2c(C(F)(F)F)n[nH]c2O)cc1	5%	–	–
CS(=O)(=O)c1ccc(Cc2c(C(F)(F)F)n[nH]c2O)cc1	–	2%	–
COc1c(Cc2ccc(SC)cc2)c(C(F)(F)F)nn1C	–	-39%	–
COc1ccc(Cc2c(C(F)(F)F)n[nH]c2O)cc1	–	-22%	–
CCCc1ccc(Cc2c(C(F)(F)F)n[nH]c2O)cc1	-44%	–	–

Structure (SMILES)	Change (Mus musculus [1])	Change (Mus musculus [3])	other results
Oc1[nH]nc(C(F)(F)F)c1Cc1ccc(C(F)(C(F)(F)F)C(F)(F)F)cc1	1%	–	–
COc1nn(C)c(C(F)(F)F)c1Cc1ccc(SC)cc1	-49%	-41%	Change (Mus musculus [5]): -20%
CSc1ccc(Cc2c(C(F)(F)F)n[nH]c2O)cc1	-57%	-43%	ED50 (Mus musculus [8]): 9.85 mg/kg; Change (Mus musculus [4]): -13%; Change (Mus musculus [6]): -68%; Change (Mus musculus [5]): -29%
CSc1ccc(Cc2c(C(F)(F)F)n(C)n(C)c2=O)cc1	-6%	–	–
CCCCc1ccc(Cc2c(C(F)(F)F)n[nH]c2O)cc1	–	-7%	–
CSc1ccc(Cc2c(C(F)(F)F)n(C)[nH]c2=O)cc1	-29%	-7%	–
CC(=O)c1ccc(Cc2c(C(F)(F)F)n[nH]c2O)cc1	–	-19%	–
CSc1ccc(Cc2c(C(F)(F)F)n[nH]c2OC(C)C)cc1	-40%	–	–
CCSc1ccc(Cc2c(C(F)(F)F)n[nH]c2O)cc1	-38%	-25%	Change (Mus musculus [5]): -23%
C/C(=N\O)c1ccc(Cc2c(C(F)(F)F)n[nH]c2O)cc1	–	-28%	–
CSc1ccc(CC2(C)C(=O)NN=C2C(F)(F)F)cc1 (configuration not stated)	-9%	–	–
Oc1[nH]nc(C(F)(F)F)c1Cc1ccc(Br)cc1	-47%	-24%	Change (Mus musculus [5]): -5%
CC(O)c1ccc(Cc2c(C(F)(F)F)n[nH]c2O)cc1 (configuration not stated)	–	-18%	–
C[S+]([O-])c1ccc(Cc2c(C(F)(F)F)n[nH]c2O)cc1 (configuration not stated)	–	-33%	Change (Mus musculus [5]): -25%
CCc1ccc(Cc2c(OC)nn(C)c2C(F)(F)F)cc1	–	-38%	–
CSc1ccc(CC2(C)C(=O)N(C)N=C2C(F)(F)F)cc1 (configuration not stated)	6%	–	–
COc1[nH]nc(C(F)(F)F)c1Cc1ccc(SC)cc1	-57%	–	Change (Mus musculus [5]): -16%
CSc1ccc(Cc2c(C)n[nH]c2O)cc1	-36%	–	Change (Mus musculus [6]): -39%
Oc1[nH]nc(C(F)(F)F)c1Cc1ccc(C(F)(F)F)cc1	–	-15%	–
CSc1ccc(Cc2c(C(F)(F)F)[nH]n(Cc3ccccc3)c2=O)cc1	10%	–	–
Oc1[nH]nc(C(F)(F)F)c1Cc1ccc(Cl)cc1	–	-6%	–
Oc1[nH]nc(C(F)(F)F)c1Cc1ccc2ccccc2c1	-45%	–	–
CSc1ccc(Cc2c(C(F)(F)F)[nH]n(C)c2=O)cc1	–	-11%	Change (Mus musculus [9]): -40%
